Source: ChEMBL document CHEMBL2311457, “Identification of bacteria-selective threonyl-tRNA synthetase substrate inhibitors by structure-based design” (J Med Chem, 2013)
Values after ≈ are worked out from the molar mass of the structure shown.

What was measured:
[1] = tested on: Burkholderia thailandensis; test: Antimicrobial activity against isogenic amrAB-oprA/bpeAB-oprB double knockout Burkholderia thailandensis E264 measured after overnight incubation by alamarBlue assay; assay type: functional
Threonine--tRNA ligase = molecular target: T1, Threonine--tRNA ligase (Yersinia pestis, UniProt Q8ZDW5); test: Binding affinity to Yersinia pestis ThrRS by coupled spectrophotometry
T1 sequence (Q8ZDW5 whole entry): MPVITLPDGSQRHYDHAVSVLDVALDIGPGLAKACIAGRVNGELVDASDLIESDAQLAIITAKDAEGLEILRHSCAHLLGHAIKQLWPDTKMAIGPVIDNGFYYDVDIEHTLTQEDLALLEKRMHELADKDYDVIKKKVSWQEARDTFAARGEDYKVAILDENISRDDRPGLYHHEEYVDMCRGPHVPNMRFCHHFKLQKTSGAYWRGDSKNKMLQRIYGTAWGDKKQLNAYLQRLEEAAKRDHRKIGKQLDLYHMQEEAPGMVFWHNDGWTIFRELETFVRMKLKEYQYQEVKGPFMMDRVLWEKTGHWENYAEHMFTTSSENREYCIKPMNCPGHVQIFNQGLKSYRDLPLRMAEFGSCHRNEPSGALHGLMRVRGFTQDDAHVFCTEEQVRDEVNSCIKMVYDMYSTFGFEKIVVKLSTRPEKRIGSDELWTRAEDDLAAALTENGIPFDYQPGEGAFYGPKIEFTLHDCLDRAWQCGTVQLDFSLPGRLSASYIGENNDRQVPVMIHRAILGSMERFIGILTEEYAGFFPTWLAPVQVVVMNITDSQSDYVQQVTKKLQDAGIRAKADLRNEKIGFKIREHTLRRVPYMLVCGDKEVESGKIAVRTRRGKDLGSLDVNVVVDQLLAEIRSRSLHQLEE
Outline: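 Coupled spectrophotometric (MESG) readout of pyrophosphate release during adenylation; L-serine 200 mM as surrogate substrate, 4 mM ATP, 5 nM enzyme, Tris pH 7.6, MgCl₂, KCl, DTT, 2% DMSO. Inhibitor 16-point 2-fold series, 50 μM–1.5 nM, normalised to no-inhibitor and no-enzyme controls. IC50 from 4-parameter fit; Ki by bisubstrate Cheng–Prusoff.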

Escherichia coli [2] = test: Antimicrobial activity against wild type Escherichia coli ATCC 25922 measured after overnight incubation by alamarBlue assay; assay type: functional
Outline: (§1)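 Broth microdilution per CLSI; DMSO stocks at 6.4 mg/mL, serially diluted and added 1:50 to inoculated medium for final 0.063–128 μg/mL. Inoculum about 5 × 10⁵ CFU/mL, checked by plating. Overnight at 37 °C; H. influenzae grown in Haemophilus test medium broth with 5% CO₂. alamarBlue added for 1 h; MIC read as the lowest concentration with no visible color change.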

[3] = Binding affinity to Burkholderia thailandensis ThrRS by coupled spectrophotometry
Escherichia coli [4] = test: Antimicrobial activity against Escherichia coli BAS849 expressing Imp Thr332-Tyr354 deletion mutant measured after overnight incubation by alamarBlue assay; assay type: functional
Haemophilus influenzae = test: Antimicrobial activity against wild type Haemophilus influenzae ATCC 31517 measured after overnight incubation by alamarBlue assay; assay type: functional; outline: as §1
Escherichia coli [5] = test: Antimicrobial activity against Escherichia coli BW25113 expressing TolC Leu13-Ala480 deletion mutant measured after overnight incubation by alamarBlue assay; assay type: functional
[6] = tested on: Burkholderia thailandensis; test: Antimicrobial activity against wild type Burkholderia thailandensis E264 measured after overnight incubation by alamarBlue assay; assay type: functional
[7] = Binding affinity to Escherichia coli ThrRS by coupled spectrophotometry
Outline: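 Coupled spectrophotometric assay following pyrophosphate released during ATP-dependent adenylation, read out through MESG with inorganic pyrophosphatase and purine nucleoside phosphorylase. Buffer was 60 mM Tris pH 7.6, 10 mM MgCl₂, 20 mM KCl, 0.5 mM DTT, 2% DMSO, with 4 mM ATP, 200 mM L-serine as surrogate substrate and 5 nM enzyme.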

[8] = molecular target: T2, Threonine--tRNA ligase 1, cytoplasmic (Homo sapiens, UniProt P26639); test: Binding affinity to human cytoplasmic ThrRS by coupled spectrophotometry
T2 sequence (P26639 whole entry): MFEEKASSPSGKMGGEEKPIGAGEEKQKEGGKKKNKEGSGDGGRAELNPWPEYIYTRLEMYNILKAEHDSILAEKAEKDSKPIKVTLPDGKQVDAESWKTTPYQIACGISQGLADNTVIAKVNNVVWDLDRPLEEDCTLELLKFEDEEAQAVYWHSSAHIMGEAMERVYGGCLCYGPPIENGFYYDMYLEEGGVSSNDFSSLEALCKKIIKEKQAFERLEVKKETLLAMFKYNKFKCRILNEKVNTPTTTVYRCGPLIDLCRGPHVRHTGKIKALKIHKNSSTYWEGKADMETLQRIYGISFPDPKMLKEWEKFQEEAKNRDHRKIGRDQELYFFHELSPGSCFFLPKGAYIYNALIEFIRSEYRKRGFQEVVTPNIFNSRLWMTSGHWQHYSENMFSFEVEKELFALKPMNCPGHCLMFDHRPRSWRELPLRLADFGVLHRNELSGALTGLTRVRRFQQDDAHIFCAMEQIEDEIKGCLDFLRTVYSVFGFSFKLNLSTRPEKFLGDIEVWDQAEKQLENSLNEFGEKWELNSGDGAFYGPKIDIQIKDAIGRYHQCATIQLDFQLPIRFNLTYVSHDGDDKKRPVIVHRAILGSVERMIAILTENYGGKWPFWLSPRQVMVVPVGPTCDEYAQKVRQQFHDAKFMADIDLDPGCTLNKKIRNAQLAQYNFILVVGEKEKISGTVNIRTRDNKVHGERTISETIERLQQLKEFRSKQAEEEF

SMILES	MIC [1]	Ki (Threonine--tRNA ligase)	MIC (Escherichia coli [2])	Ki [3]	MIC (Escherichia coli [4])	MIC (Haemophilus influenzae)	MIC (Escherichia coli [5])	MIC [6]	Ki [7]	Ki [8]
C[C@@H](O)[C@H](N)C(=O)NS(=O)(=O)/C=C/c1cccc(-c2cc(N)ncn2)c1	32 µg/mL (≈ 84.8 µM)	1.8 nM	> 128 µg/mL	1.1 nM	> 128 µg/mL	8 µg/mL (≈ 21.2 µM)	64 µg/mL (≈ 170 µM)	> 128 µg/mL	2.7 nM	
CC[C@@H](O)[C@H](N)C(=O)NS(=O)(=O)/C=C/c1cccc(-c2cc(N)ncn2)c1		2.7 nM		14.1 nM					4.3 nM	
Cc1nc(N)c2ccc(-c3cccc(S(=O)(=O)NC(=O)[C@@H](N)[C@@H](C)O)c3)cc2n1		9.3 nM		12.2 nM					17.2 nM	
CC(C)[C@@H](O)[C@H](N)C(=O)NS(=O)(=O)/C=C/c1cccc(-c2cc(N)ncn2)c1		22.5 nM		588 nM					32.4 nM	
C[C@@H](O)[C@H](N)C(=O)NS(=O)(=O)c1cccc(-c2ccc3c(N)nc(Cl)cc3c2)c1		25 nM		23 nM					20 nM	
C[C@@H](O)[C@H](N)C(=O)NCc1cccc(-c2ccc3c(N)nc(Cl)nc3c2)c1		436 nM		140 nM					329 nM	
C[C@@H](O)[C@H](N)C(=O)NS(=O)(=O)c1cccc(-c2ccc3c(c2)CNC3=O)c1		3.9 nM		7.4 nM					7.7 nM	
C[C@@H](O)[C@H](N)C(=O)NS(=O)(=O)c1cccc(-c2ccc3c(N)nccc3c2)c1		115 nM		89 nM					90 nM	
C[C@@H](O)[C@H](N)C(=O)NS(=O)(=O)c1ccc(Oc2ccccc2)cc1		33100 nM		193000 nM					36500 nM	
C[C@@H](O)[C@H](N)CNS(=O)(=O)c1cccc(-c2ccc3c(N)nc(Cl)nc3c2)c1		> 50000 nM							> 50000 nM	> 50000 nM
C[C@@H](O)[C@H](N)C(=O)NS(=O)(=O)c1ccc2ccc(-c3ncnc4[nH]ccc34)cc2c1	32 µg/mL (≈ 75.2 µM)	1.8 nM	> 128 µg/mL	0.6 nM	> 128 µg/mL	16 µg/mL (≈ 37.6 µM)	16 µg/mL (≈ 37.6 µM)	> 128 µg/mL	2.4 nM	
C[C@@H](O)[C@H](O)C(=O)NS(=O)(=O)/C=C/c1cccc(-c2cc(N)ncn2)c1		> 50000 nM							> 50000 nM	> 50000 nM
C[C@@H](O)[C@H](N)C(=O)NS(=O)(=O)N1CCc2ccc(-c3ncnc4[nH]ccc34)cc2C1		5.7 nM		4 nM					9.5 nM	
C[C@@H](O)[C@H](N)C(=O)NS(=O)(=O)c1ccc2ccc(-c3cc(N)ncn3)cc2c1	4 µg/mL (≈ 9.96 µM)	2 nM	> 128 µg/mL	0.7 nM	> 128 µg/mL	4 µg/mL (≈ 9.96 µM)	64 µg/mL (≈ 159 µM)	> 128 µg/mL	2.7 nM	
C[C@@H](O)[C@H](N)C(=O)NS(=O)(=O)c1cccc(-c2ccc3c(N)nc(Cl)nc3c2)c1	32 µg/mL (≈ 73.4 µM)	0.7 nM	> 128 µg/mL	0.3 nM	128 µg/mL (≈ 294 µM)	8 µg/mL (≈ 18.4 µM)	16 µg/mL (≈ 36.7 µM)	> 128 µg/mL	0.8 nM	
C[C@@H](O)[C@H](N)C(=O)N(C)S(=O)(=O)c1cccc(-c2ccc3c(c2)CNC3=O)c1		> 50000 nM							> 50000 nM	> 50000 nM
C[C@@H](O)[C@H](N)C(=O)NS(=O)(=O)c1cccc(-c2ccc3c(N)nc(N)nc3c2)c1	4 µg/mL (≈ 9.6 µM)	8.2 nM	> 128 µg/mL	2.9 nM	> 128 µg/mL	32 µg/mL (≈ 76.8 µM)	64 µg/mL (≈ 154 µM)	> 128 µg/mL	10.7 nM	
C[C@@H](O)[C@H](N)C(=O)NNc1cccc(-c2ccc3c(N)nc(Cl)nc3c2)c1		70 nM		34 nM					136 nM	
C[C@@H](O)[C@H](N)C(=O)NS(=O)(=O)c1cccc(-c2ccc3c(N)ncnc3c2)c1	8 µg/mL (≈ 19.9 µM)	2.2 nM	> 128 µg/mL	0.9 nM	> 128 µg/mL	16 µg/mL (≈ 39.9 µM)	64 µg/mL (≈ 159 µM)	> 128 µg/mL	2.9 nM	
Cc1n[nH]c2ccc(-c3cccc(S(=O)(=O)NC(=O)[C@@H](N)[C@@H](C)O)c3)cc12		83 nM		143 nM					127 nM	
C[C@@H](O)[C@H](N)C(=O)NS(=O)(=O)OC[C@@H]1O[C@H](n2cnc3c(N)ncnc32)[C@@H](O)[C@H]1O	64 µg/mL (≈ 143 µM)	9.8 nM	> 128 µg/mL	2.8 nM	> 128 µg/mL	> 128 µg/mL	> 128 µg/mL	> 128 µg/mL	13.1 nM	
C[C@@H](N)[C@H](N)C(=O)NS(=O)(=O)/C=C/c1cccc(-c2cc(N)ncn2)c1		> 50000 nM							> 50000 nM	
C[C@@H](O)[C@H](N)C(=O)NS(=O)(=O)c1cccc(-c2ccc3[nH]ncc3c2)c1		132 nM		164 nM					182 nM	> 50000 nM
C[C@@H](O)[C@H](N)C(=O)NS(=O)(=O)c1cccc(-c2ccc3[nH]nc(Cl)c3c2)c1		39 nM		77 nM					52 nM	
